# Tested on: Cricetinae gen. sp.
# Experiment: Effective dose required for reduction of liver cholesterol ester using 7-day cholesterol-fed hamster model
# Assay type: functional
# Conditions: 168 h
row,Structure (SMILES),ED50
1,O=C1[C@H](CC[C@H](O)c2ccc(F)cc2)[C@@H](c2ccc(O)cc2)N1c1ccc(F)cc1 [EZETIMIBE],0.04 mg/kg/day
2,COc1ccc([C@@H]2[C@@H](CCCc3ccccc3)C(=O)N2c2ccc(OC)cc2)cc1 [SCH-48461],2.2 mg/kg/day

# Species on record: Oryctolagus cuniculus
# Experiment: Percent inhibition against cholesterol absorption in brush border membrane vesicle using rabbit small intestine at concentration of 6 uM
# Assay type: functional
# Conditions: not given
# Procedure, shortened: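 Cholesterol uptake into brush border membrane vesicles prepared from rabbit whole small intestine, with membrane receptors left intact. Test compounds at a nominal 6 µM; read-out is % inhibition of cholesterol uptake. Average standard deviations ±3% inhibition.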
row,Structure (SMILES),inhibition
1,COC1OC(CS(=O)(=O)Oc2ccc([C@@H]3[C@@H](CCCc4ccc(F)cc4)CN3c3ccc(F)cc3)cc2)C(O)C(O)C1O (stereo partly specified),4%
2,O=C1[C@H](CC[C@H](O)c2ccc(F)cc2)[C@@H](c2ccc(O[C@@H]3O[C@H](CO)[C@@H](O)[C@@H](O)[C@H]3O)cc2)N1c1ccc(F)cc1,14%
3,O=C1[C@H](CC[C@H](O)c2ccc(F)cc2)[C@@H](c2ccc(OS(=O)(=O)C[C@@H]3O[C@H](CO)[C@@H](O[C@@H]4O[C@H](CO)[C@@H](O)[C@@H](O)[C@H]4O)[C@@H](O)[C@H]3O)cc2)N1c1ccc(F)cc1,41%
4,O=C1[C@H](CC[C@H](O)c2ccc(F)cc2)[C@@H](c2ccc(O)cc2)N1c1ccc(F)cc1 [EZETIMIBE],16%
5,O=C1[C@H](CCCc2ccccc2)[C@@H](c2ccccc2)N1c1ccc(F)cc1 (racemic),2%
6,O=C1[C@H](CCC(O)c2ccc(F)cc2)[C@@H](c2ccc(OS(=O)(=O)CC3OC(CO)C(O)C(O)C3O)cc2)N1c1ccc(F)cc1 (stereo partly specified),15%
7,COC1OC(CS(=O)(=O)Oc2ccc(C[C@@H](CCC(O)c3ccc(F)cc3)CNc3ccc(F)cc3)cc2)C(O)C(O)C1O (stereo partly specified),3%
8,CC(C)(C)Oc1ccc([C@@H]2[C@@H](CCC(O)c3ccc(F)cc3)C(=O)N2c2ccc(F)cc2)cc1 (stereo partly specified),10%
9,O=C1[C@H](CCC(O)c2ccc(F)cc2)[C@@H](c2ccc(OS(=O)(=O)c3ccccc3)cc2)N1c1ccc(F)cc1 (stereo partly specified),26%
10,Fc1ccc(N2C[C@H](CCCc3ccccc3)[C@H]2c2ccccc2)cc1 (racemic),2%
11,COC1OC(CS(=O)(=O)Oc2ccc([C@@H]3[C@@H](CCC(O)c4ccc(F)cc4)CN3c3ccc(F)cc3)cc2)C(O)C(O)C1O (stereo partly specified),27%
12,CS(=O)(=O)Oc1ccc([C@@H]2[C@@H](CCC(O)c3ccc(F)cc3)CN2c2ccc(F)cc2)cc1 (stereo partly specified),22%
13,O=S(=O)(Oc1ccc([C@@H]2[C@@H](CCC(O)c3ccc(F)cc3)CN2c2ccc(F)cc2)cc1)c1ccccc1 (stereo partly specified),19%
14,O=C1[C@H](CCC(O)c2ccc(F)cc2)[C@@H](c2ccc(O[C@@H]3O[C@H](CO)[C@@H](O[C@@H]4O[C@H](CO)[C@@H](O)[C@@H](O)[C@H]4O)[C@@H](O)[C@H]3O)cc2)N1c1ccc(F)cc1 (stereo partly specified),27%
15,O=C1[C@H](CCCc2ccc(F)cc2)[C@@H](c2ccc(OS(=O)(=O)C[C@@H]3O[C@H](CO)[C@@H](O[C@@H]4O[C@H](CO)[C@@H](O)[C@@H](O)[C@H]4O)[C@@H](O)[C@H]3O)cc2)N1c1ccc(F)cc1,10%
16,O=C1[C@H](CCC(O)c2ccc(F)cc2)[C@@H](c2ccc(OCC3OC(CO)C(O)C(O)C3O)cc2)N1c1ccc(F)cc1 (stereo partly specified),15%
17,O=C(O)[C@H]1O[C@@H](Oc2ccc([C@@H]3[C@@H](CCC(O)c4ccc(F)cc4)C(=O)N3c3ccc(F)cc3)cc2)[C@H](O)[C@H](O)[C@@H]1O (stereo partly specified),19%
18,CS(=O)(=O)Oc1ccc(C[C@@H](CCC(O)c2ccc(F)cc2)CNc2ccc(F)cc2)cc1 (stereo partly specified),-2%
19,COC1OC(CS(=O)(=O)Oc2ccc([C@@H]3[C@@H](CCC(O)c4ccc(F)cc4)C(=O)N3c3ccc(F)cc3)cc2)C(O)C(O)C1O (stereo partly specified),20%
20,CO[C@H]1O[C@@H](COc2ccc([C@@H]3[C@@H](CC[C@H](O)c4ccc(F)cc4)C(=O)N3c3ccc(F)cc3)cc2)[C@@H](O)[C@H](O)[C@@H]1O,13%
21,O=S(=O)(CC1OC(CO)C(O)C(O)C1O)Oc1ccc([C@@H]2[C@@H](CCC(O)c3ccc(F)cc3)CN2c2ccc(F)cc2)cc1 (stereo partly specified),20%
22,O=C1[C@H](CCCc2ccc(F)cc2)[C@@H](c2ccc(O[C@@H]3O[C@H](CO)[C@@H](O[C@@H]4O[C@H](CO)[C@@H](O)[C@@H](O)[C@H]4O)[C@@H](O)[C@H]3O)cc2)N1c1ccc(F)cc1,3%
23,O=C1[C@H](CC[C@H](O)c2ccc(F)cc2)[C@@H](c2ccc(OC[C@@H]3O[C@H](CO)[C@@H](O[C@@H]4O[C@H](CO)[C@@H](O)[C@@H](O)[C@H]4O)[C@@H](O)[C@H]3O)cc2)N1c1ccc(F)cc1,28%
24,CS(=O)(=O)Oc1ccc([C@@H]2[C@@H](CCC(O)c3ccc(F)cc3)C(=O)N2c2ccc(F)cc2)cc1 (stereo partly specified),30%

# Source: ChEMBL document CHEMBL1140413, “Synthesis and in vitro evaluation of inhibitors of intestinal cholesterol absorption” (2005)
